pIC50: −log10 of the molar value. Calls of active or inactive are those of the source. The calls are words filed in the database; no cut-off is given here.
Columns and labels:
[1] = system: PC-3; experiment: Induction of apoptosis in human PC3 cells assessed as early apoptotic cells at 2 uM after 48 hrs by AnnexinV-FITC/propidium iodide staining-based flow cytometric analysis (reference value: 0.3%); assay type: functional
[2] = system: PC-3; experiment: Induction of apoptosis in human PC3 cells assessed as late apoptotic cells at 0.5 uM after 48 hrs by AnnexinV-FITC/propidium iodide staining-based flow cytometric analysis (reference value: 0.1%); assay type: functional
[3] = system: PC-3; experiment: Antimigratory activity in human PC3 cells assessed as decrease in N-Cadherin at 0.5 to 2 uM after 48 hrs by Western blot analysis; assay type: functional, cell-based
Procedure, shortened: (§1)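 PC-3 cells treated 48 h with compound at several concentrations, lysed in NP-40/SDS/deoxycholate buffer with PMSF. Equal lysate amounts resolved by SDS-PAGE, transferred to nitrocellulose, blocked in 5% milk 2 h, primary antibody overnight at 4 °C, HRP secondary, ECL detection; GAPDH as loading control.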

[4] = system: PC-3; experiment: Induction of apoptosis in human PC3 cells after 48 hrs by AnnexinV-FITC/propidium iodide staining-based flow cytometric analysis; assay type: functional, cell-based
[5] = system: PC-3; experiment: Inhibition of colony formation in human PC3 cells at 0.5 to 2 uM after 7 days by crystal violet staining-based assay; assay type: functional, cell-based
Procedure, shortened: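 About 2000 PC-3 cells/well seeded, after 24 h medium replaced with compound-containing medium for 7 days. Colonies PBS-washed, fixed in 4% paraformaldehyde 30 min, crystal violet stained 30 min, destained with PBS before evaluation. Repeated three times.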

[6] = system: PC-3; experiment: Antiproliferative activity against human PC3 cells after 72 hrs by MTT assay; assay type: functional, cell-based; settings: PC-3, 72 h
Procedure, shortened: (§2)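 Exponentially growing cells, 4×10^3/well, attached 24 h, then medium replaced with fresh medium holding graded compound concentrations for 72 h. MTT (5 mg/mL stock) added for 4 h, formazan dissolved in DMSO, absorbance at 570 nm; IC50 calculated from dose-response data.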

[7] = system: LNCaP; experiment: Antiproliferative activity against human LNCAP cells after 72 hrs by MTT assay; assay type: functional, cell-based; procedure, shortened: as §2
[8] = system: PC-3; experiment: Cell cycle arrest in human PC3 cells assessed as accumulation of cells at G2 phase at 0.5 uM after 48 hrs by RNase/propidium iodide staining-based flow cytometric analysis (reference value: 7.17%); assay type: functional
[9] = system: PC-3; experiment: Cell cycle arrest in human PC3 cells assessed as accumulation of cells at S phase at 2 uM after 48 hrs by RNase/propidium iodide staining-based flow cytometric analysis (reference value: 30.89%); assay type: functional
[10] = system: PC-3; experiment: Cell cycle arrest in human PC3 cells assessed as accumulation of cells at S phase at 0.5 uM after 48 hrs by RNase/propidium iodide staining-based flow cytometric analysis (reference value: 30.89%); assay type: functional
[11] = system: PC-3; experiment: Antimigratory activity in human PC3 cells after 48 hrs by wound-healing assay; assay type: functional, cell-based
Procedure, shortened: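 PC-3 cells seeded at 3×10^5/well, grown to 80–90% confluence, monolayer scratched with pipette tip, washed, then exposed to compound (0, 0.5, 1.0, 2.0 μM) for 48 h. Wound photographed by inverted microscopy. At least three experiments.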

[12] = system: PC-3; experiment: Cell cycle arrest in human PC3 cells assessed as accumulation of cells at S phase at 1 uM after 48 hrs by RNase/propidium iodide staining-based flow cytometric analysis (reference value: 30.89%); assay type: functional
[13] = system: PC-3; experiment: Induction of apoptosis in human PC3 cells assessed as increase in cleaved PARP after 48 hrs by Western blot analysis; assay type: functional, cell-based; procedure, shortened: as §1
[14] = system: PC-3; experiment: Cell cycle arrest in human PC3 cells assessed as accumulation of cells at G1 phase at 2 uM after 48 hrs by RNase/propidium iodide staining-based flow cytometric analysis (reference value: 61.95%); assay type: functional
[15] = system: GES1; experiment: Antiproliferative activity against human GES-1 cells after 72 hrs by MTT assay; assay type: cell-based; settings: GES1, 72 h; procedure, shortened: as §2
[16] = system: PC-3; experiment: Cell cycle arrest in human PC3 cells assessed as accumulation of cells at G2 phase at 1 uM after 48 hrs by RNase/propidium iodide staining-based flow cytometric analysis (reference value: 7.17%); assay type: functional
[17] = system: PC-3; experiment: Induction of apoptosis in human PC3 cells assessed as chromatin shrinkage at 0.5 to 2 uM after 48 hrs by Hoechst 33258 staining-based fluorescence microscopic analysis; assay type: functional, cell-based
Procedure, shortened: (§3)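 PC-3 cells, 3×10^5/well, grown 48 h, then treated with compound at varying concentrations 48 h. Methanol-fixed ~20 min, stained with 5 ug/mL Hoechst-33258 in PBS with 0.5% Triton X-100 in dark ≥30 min; nuclear condensation/fragmentation scored by UV fluorescence microscopy.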

[18] = system: PC-3; experiment: Induction of apoptosis in human PC3 cells assessed as late apoptotic cells at 2 uM after 48 hrs by AnnexinV-FITC/propidium iodide staining-based flow cytometric analysis (reference value: 0.1%); assay type: functional
[19] = system: PC-3; experiment: Induction of apoptosis in human PC3 cells assessed as necrotic cells at 0.5 uM after 48 hrs by AnnexinV-FITC/propidium iodide staining-based flow cytometric analysis (reference value: 0.5%); assay type: functional
[20] = system: PC-3; experiment: Induction of apoptosis in human PC3 cells assessed as early apoptotic cells at 0.5 uM after 48 hrs by AnnexinV-FITC/propidium iodide staining-based flow cytometric analysis (reference value: 0.3%); assay type: functional
[21] = system: PC-3; experiment: Induction of apoptosis in human PC3 cells assessed as necrotic cells at 2 uM after 48 hrs by AnnexinV-FITC/propidium iodide staining-based flow cytometric analysis (reference value: 0.5%); assay type: functional
[22] = system: PC-3; experiment: Induction of apoptosis in human PC3 cells assessed as viable cells at 0.5 uM after 48 hrs by AnnexinV-FITC/propidium iodide staining-based flow cytometric analysis (reference value: 99.1%); assay type: functional; settings: PC-3, 48 h, read-out: Activity
[23] = system: PC-3; experiment: Antimigratory activity in human PC3 cells assessed as increase in E-cadherin at 0.5 to 2 uM after 48 hrs by Western blot analysis; assay type: functional, cell-based; procedure, shortened: as §1
[24] = system: ECa-109 cell line; experiment: Antiproliferative activity against human EC109 cells after 72 hrs by MTT assay; assay type: functional, cell-based; settings: ECa-109, 72 h; procedure, shortened: as §2
[25] = system: PC-3; experiment: Cell cycle arrest in human PC3 cells assessed as accumulation of cells at G1 phase at 1 uM after 48 hrs by RNase/propidium iodide staining-based flow cytometric analysis (reference value: 61.95%); assay type: functional
[26] = system: PC-3; experiment: Antimigratory activity in human PC3 cells after 24 hrs by transwell assay
[27] = system: PC-3; experiment: Induction of apoptosis in human PC3 cells assessed as viable cells at 2 uM after 48 hrs by AnnexinV-FITC/propidium iodide staining-based flow cytometric analysis (reference value: 99.1%); assay type: functional; settings: PC-3, 48 h, read-out: Activity
[28] = system: PC-3; experiment: Induction of apoptosis in human PC3 cells assessed as early apoptotic cells at 1 uM after 48 hrs by AnnexinV-FITC/propidium iodide staining-based flow cytometric analysis (reference value: 0.3%); assay type: functional
[29] = system: PC-3; experiment: Anti-invasive activity in human PC3 cells after 48 hrs by matrigel-coated transwell assay; assay type: functional, cell-based
[30] = system: MGC-803; experiment: Antiproliferative activity against human MGC803 cells after 72 hrs by MTT assay; assay type: functional, cell-based; settings: MGC-803, 72 h; procedure, shortened: as §2
[31] = system: PC-3; experiment: Induction of apoptosis in human PC3 cells assessed as cell rounding at 0.5 to 2 uM after 48 hrs by Hoechst 33258 staining-based fluorescence microscopic analysis; assay type: functional; procedure, shortened: as §3
[32] = system: PC-3; experiment: Cell cycle arrest in human PC3 cells assessed as accumulation of cells at G1 phase at 0.5 uM after 48 hrs by RNase/propidium iodide staining-based flow cytometric analysis (reference value: 61.95%); assay type: functional
[33] = system: PC-3; experiment: Induction of apoptosis in human PC3 cells assessed as increase in caspase-3 activation after 48 hrs by Western blot analysis; assay type: functional, cell-based; procedure, shortened: as §1
[34] = system: PC-3; experiment: Induction of apoptosis in human PC3 cells assessed as necrotic cells at 1 uM after 48 hrs by AnnexinV-FITC/propidium iodide staining-based flow cytometric analysis (reference value: 0.5%); assay type: functional
[35] = system: PC-3; experiment: Antimigratory activity in human PC3 cells assessed as decrease in vimentin at 0.5 to 2 uM after 48 hrs by Western blot analysis; assay type: functional, cell-based; procedure, shortened: as §1
[36] = system: PC-3; experiment: Cell cycle arrest in human PC3 cells assessed as accumulation of cells at G2 phase at 2 uM after 48 hrs by RNase/propidium iodide staining-based flow cytometric analysis (reference value: 7.17%); assay type: functional
[37] = system: PC-3; experiment: Induction of apoptosis in human PC3 cells assessed as increase in caspase-9 activation after 48 hrs by Western blot analysis; assay type: functional, cell-based; procedure, shortened: as §1
[38] = system: PC-3; experiment: Induction of apoptosis in human PC3 cells assessed as formation of apoptotic bodies at 0.5 to 2 uM after 48 hrs by Hoechst 33258 staining-based fluorescence microscopic analysis; assay type: functional, cell-based; procedure, shortened: as §3
[39] = system: PC-3; experiment: Induction of apoptosis in human PC3 cells assessed as late apoptotic cells at 1 uM after 48 hrs by AnnexinV-FITC/propidium iodide staining-based flow cytometric analysis (reference value: 0.1%); assay type: functional
[40] = system: PC-3; experiment: Induction of apoptosis in human PC3 cells assessed as viable cells at 1 uM after 48 hrs by AnnexinV-FITC/propidium iodide staining-based flow cytometric analysis (reference value: 99.1%); assay type: functional; settings: PC-3, 48 h, read-out: Activity
[41] = system: PC-3; experiment: Antimigratory activity in human PC3 cells assessed as increase in occludin at 0.5 to 2 uM after 48 hrs by Western blot analysis; assay type: functional, cell-based; procedure, shortened: as §1

- pIC50 [6]: 5.81
- pIC50 [7]: 5.07
- pIC50 [30]: 5.56
SMILES: CCOc1cc(-c2cccnc2)cc([C@H]2CC[C@H]3[C@@H]4CC=C5C[C@@H](O)CC[C@]5(C)[C@H]4CC[C@]23C)n1
- Activity [1]: 7.3%
- Activity [2]: 2.6%
- Activity [3]: Active
- Activity [4]: Dose-dependent effect
- inhibition [5]: Active
- Activity [8]: 10.92%
- Activity [9]: 35.77%
- Activity [10]: 33.56%
- Activity [11]: Dose-dependent effect
- Activity [12]: 33.48%
- Activity [13]: Dose-dependent effect
- Activity [14]: 53.36%
- pIC50 [15]: 5.11
- Activity [16]: 11.09%
- Activity [17]: Active
- Activity [18]: 14.9%
- Activity [19]: 0.5%
- Activity [20]: 10.7%
- Activity [21]: 4.6%
- viability at 0.5 µM [22]: 86.2%
- Activity [23]: Active
- pIC50 [24]: 5.27
- Activity [25]: 55.44%
- Activity [26]: Dose-dependent effect
- viability at 2 µM [27]: 73.3%
- Activity [28]: 9.1%
- Activity [29]: Dose-dependent effect
- Activity [31]: Active
- Activity [32]: 55.52%
- Activity [33]: Dose-dependent effect
- Activity [34]: 2.5%
- Activity [35]: Active
- Activity [36]: 10.87%
- Activity [37]: Dose-dependent effect
- Activity [38]: Active
- Activity [39]: 11.7%
- viability at 1 µM [40]: 76.7%
- Activity [41]: Active

— ChEMBL document CHEMBL4145468, “Synthesis and biological evaluation of new steroidal pyridines as potential anti-prostate cancer agents” (Eur J Med Chem, 2018)
